# ChEMBL document CHEMBL1158485, “Inhibition of glyoxalase I: the first low-nanomolar tight-binding inhibitors” (J Med Chem, 2009)
# pKi: −log10 of the molar value.
# Tests used:
# Glyoxalase I = molecular target: T1, Glyoxalase I (Saccharomyces cerevisiae S288c, UniProt P50107); assay: Inhibition of yeast glyoxalase 1
# T1 sequence (P50107 whole entry): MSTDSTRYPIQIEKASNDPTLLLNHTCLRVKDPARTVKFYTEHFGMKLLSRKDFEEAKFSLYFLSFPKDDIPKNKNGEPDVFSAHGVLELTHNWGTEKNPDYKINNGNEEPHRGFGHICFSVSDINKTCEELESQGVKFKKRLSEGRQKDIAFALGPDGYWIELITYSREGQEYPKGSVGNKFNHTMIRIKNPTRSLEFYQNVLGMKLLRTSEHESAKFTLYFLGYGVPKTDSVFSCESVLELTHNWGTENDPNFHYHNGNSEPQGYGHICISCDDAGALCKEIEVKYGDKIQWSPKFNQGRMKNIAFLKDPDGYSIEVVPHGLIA
# In short: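 Yeast glyoxalase I run at 30 °C in 0.05 M phosphate buffer pH 6.6 with 0.1% BSA. Methylglyoxal (distilled, resin-treated, standardized) was present at up to 6.0 mM and fresh GSH at up to 1.3 mM. Inhibitor solutions were aqueous, adjusted to pH 6.6. Mixtures equilibrated for 6 min, then the initial rate was read as the A240 rise.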
# [1] = Stability in presence of equine kidney gamma-glutamyltranspeptidase at pH 8.4 by TLC; type: ADME
# In short: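 Inhibitor at 10 mM stock in 200 mM 2-amino-2-methyl-1,3-propanediol buffer, incubated at 37 °C with equine kidney γ-GT (0.54 mg/100 μL stock) plus Gly-Gly acceptor (40 mM stock). Breakdown was followed by TLC with UV, iodine and fluorescamine detection.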
SMILES,pKi (Glyoxalase I),Stability [1]
N[C@@H](CCC(=O)N[C@@H](CCC(=O)N(O)c1ccc(Br)cc1)C(=O)NCC(=O)O)C(=O)O.O=C(O)C(F)(F)F,8.21,Unstable
N[C@@H](CNC(=O)N[C@@H](CCC(=O)N(O)c1ccc(Br)cc1)C(=O)NCC(=O)O)C(=O)O,7.49,Stable
N[C@@H](CCC(=O)N[C@H](CCC(=O)N(O)c1ccc(Br)cc1)C(=O)NCC(=O)O)C(=O)O.O=C(O)C(F)(F)F,5.78,Stable
N[C@@H](CCC(=O)N[C@@H](CCN(O)C(=O)c1ccc(Br)cc1)C(=O)NCC(=O)O)C(=O)O.O=C(O)C(F)(F)F,6.91,Stable
N[C@@H](CCC(=O)N[C@@H](CSCc1ccc(Br)cc1)C(=O)NCC(=O)O)C(=O)O,5.20,
N[C@@H](CNC(=O)N[C@@H](CSCc1ccc(Br)cc1)C(=O)NCC(=O)O)C(=O)O,4.89,
